ABCB1 block – human ABCB1 inhibition, ABCG2 as counter-screen. CCRF-Adr cells, JC-1 efflux, flow cytometry. inhibition, % at 6.6 µM. 190,000 tested, 0.067% active. AID 1326; in the data active = inhibition above about 40%;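 note: higher value means more JC-1 retained so stronger ABCB1 efflux block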
ABCG2 block – human ABCG2 inhibition, ABCB1 as counter-screen | AID 1325 | IgMXP3 cells, JC-1 efflux, flow cytometry | inhibition, % at 6.6 µM | 190,000 tested, 0.1% active;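 active = inhibition above 80%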
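Test system: IgMXP3 (ABCG2) plus far-red-tagged CCRF-Adr (ABCB1) cells / Amount: 3 million cells/mL in well / Reagent: JC-1 transporter substrate / Timing: 10 min compound exposure, 25 °C / Signal: flow cytometry, 530 nm JC-1 signal / Read-out: percent efflux inhibition, scaled nicardipine 100% to DMSO 0% / Benchmarks: nicardipine as high control, DMSO as low control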
Avidin fluor – avidin bead compound fluorescence profile | Avidin beads, compound fluorescence 488/530 nm, flow cytometry; hits give high values | 220,000 tested, 0.38% active | fluorescence (KMESF) at 10 µM; in the data active = fluorescence above about 47
GSH fluor – GSH bead compound fluorescence profile; GSH beads flow cytometry, compound fluorescence 488/530 nm; hits give high values; fluorescence (KMESF) at 10 µM; 190,000 tested, 0.25% active; AID 1776; in the data active = fluorescence above about 89;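 note: glutathione beads carrying GST-tagged Bcl family fusion proteins plus one bare bead set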
L major viab – inhibitors of Leishmania major promastigote growth; Leishmania major promastigotes, resazurin fluorescence viability; inhibition, % at 10 µM; 200,000 tested, 9% active; AID 1063;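 note: promastigotes grown with compound for 44 hours at 28 °C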
PKD1 kinase inh – PKD1 (human) kinase inhibition; PKD1 kinase fluorescence polarization assay; 200,000 tested, 0.056% active; inhibition, % (concentration not given with the values)
Large screens that a line does not name were inactive. Shown is part of a subset that was picked to be rich in hits. Cut-off read from the data, not from the text of the source, unless noted: active = inhibition above about 50%; inactive = the rest.

CC(C)Oc1ccc(/C(O)=C2/C(=O)C(=O)N(CCN(C)C)C2c2ccco2)cc1 (configuration not stated)	L major viab 88.7
Cc1cc(C)nc(N2C(=O)CC(Cc3ccc(Cl)cc3)C2=O)n1 (configuration not stated)	none
COc1ccc(-c2cc(C(=O)N3CCN(C(c4ccccc4)c4ccccc4)CC3)no2)cc1OC	L major viab 94
Cc1ccccc1N1C(=O)CC(N(O)c2ccccc2)C1=O (configuration not stated)	none
Cc1cc(C)cc(-n2c(C)cc(C(=S)N3CCOCC3)c2C)c1	L major viab 55.4
Cc1ccccc1-n1c(C)nnc1SCC(=O)N1CCc2ccccc2C1	L major viab 50.4
O=C(CNC(=O)c1ccccc1Cl)N/N=C/C=C/c1ccccc1	none
CCN(C(=O)CSc1nnc2ccccn12)c1c(N)n(Cc2ccccc2)c(=O)[nH]c1=O	none
O=C(COc1ncnc2c(Cl)cc(Cl)cc12)NCCC1=CCCCC1	L major viab 100
O=C(c1ccc(-c2ccccc2)cc1)c1ccccc1C(=O)N1CCOCC1	L major viab 51
CCOC(=O)c1c(NC(C)=O)sc2c(OCC(O)CNC(C)(C)C)c(Br)ccc12 (configuration not stated)	L major viab 100.5
Cc1sc2ncnc(Sc3nnnn3-c3ccccc3)c2c1C	L major viab 88.7
O=C(C1CCC(C(=O)N2CCc3ccccc32)CC1)N1CCc2ccccc21 (configuration not stated)	none
Cc1ccc(-n2c(SCC(=O)N3CCCc4ccccc43)nnc2-c2cccnc2)c(C)c1	L major viab 59.0
c1ccc(OCCOc2ccccc2-c2nnco2)cc1	none
CC(C)Cn1c(SCC(=O)Nc2cccc(S(N)(=O)=O)c2)nc2ccccc2c1=O	none
Cc1cc(OCC(=O)NC(C)c2ccccc2)ccc1[N+](=O)[O-] (configuration not stated)	none
CC(OCC(O)CNCC1COc2ccccc2O1)c1ccc(Cl)cc1 (configuration not stated)	L major viab 91
c1ccc(CN2CCC(Nc3nc(-c4cccs4)nc4ccccc34)CC2)cc1	L major viab 100.3
CCN(CC)CCN1C(=O)C(=O)/C(=C(/O)c2ccc(OC)cc2)C1c1ccco1 (configuration not stated)	none
COc1ccc(-n2nc([N+](=O)[O-])c(=NCc3ccc4c(c3)OCO4)n2O)cc1	L major viab 96.6
O=C(CSc1nnc(-c2cccnc2)n1-c1ccc(SC(F)F)cc1)N1CCCc2ccccc21	L major viab 88.0
CCCCOC(=O)c1ccc(NC(=O)CSC2=Nc3ccccc3C3CC=NN23)cc1 (configuration not stated)	L major viab 99
COc1cccc(/C=N/Nc2ncnc3scc(-c4ccccc4)c23)c1O	L major viab 100.0
Cc1ccc(C)n1CCN1CCN(C(=O)CC#N)CC1	none
O=C(Cn1cnc2ccccc2c1=O)N1CCN(c2ccccc2)CC1	none (no result: Avidin fluor)
COc1ccc(-c2nnc(SC(C(=O)c3c[nH]c4ccccc34)c3ccccc3)n2N)cc1OC (configuration not stated)	L major viab 56.9
COc1ccccc1OCCn1cc(/C=C(\C#N)C(=O)NCc2ccco2)c2ccccc21	L major viab 53.1
CN(C)CCN=Cc1c(O)n(Cc2ccc3c(c2)OCO3)c(=O)c2ccccc12	L major viab 73.7
Cc1ccccc1OCC(=O)N/N=C/c1ccc([N+](=O)[O-])o1	L major viab 98
COc1ccc2nc(/N=C/c3c(C)[nH]n(-c4ccc(C)cc4)c3=O)sc2c1	none
O=C(Nc1c2c(nc3c1CCC3)CCCC2)c1ccccn1	none
CCOC(=O)C1(Cc2ccccc2)CCN(Cc2ccc3c(c2)OCCO3)CC1	L major viab 92
COC(=O)C1=CN(C)C=C(C(=O)OC)C1c1ccccc1Cl	none
COc1ccc(OC)c(S(=O)(=O)N2C(C)CCCC2C)c1 (configuration not stated)	none
CNc1nc(-c2ccc3c(c2)CCN3S(=O)(=O)c2ccccc2)c(C)s1	none
CCOc1ccc2nc(N/C(N)=N/C(=S)Nc3cccc(OC)c3)nc(C)c2c1	none (no result: ABCB1 block, ABCG2 block, GSH fluor, L major viab, PKD1 kinase inh)
CCCC(=O)Nc1ccc(C(=O)Nc2ccc([N+](=O)[O-])cc2OC)cc1	none
CC[n+]1c(/C=C/Nc2ccccc2)sc2ccccc21	L major viab 98.8
OCCC1CN(CCCn2cccn2)CCN1C1CCCCC1 (configuration not stated)	none
CCN1CCCC1CNCc1cccc(OC)c1OCc1ccccc1 (configuration not stated)	L major viab 84.8
CC(NC(=O)c1ccc([N+](=O)[O-])cc1[N+](=O)[O-])c1ccc(-c2ccccc2)cc1 (configuration not stated)	none
N#Cc1ccccc1NC(=O)Nc1ccc(Cl)cc1	none
CN(CC(=O)Nc1ccccc1C(F)(F)F)C(=O)COc1ncnc2ccccc12	none
Cc1cc(C(C)(C)C)ccc1OCCn1ccnc1	L major viab 62
NC(=O)CCN1CCN(CCOC2Cc3cc(Cl)ccc3Sc3ccccc32)CC1 (configuration not stated)	L major viab 90.6
CCC1CCCCN1S(=O)(=O)c1ccc2c(c1)CCN2C(=O)C1CCC1 (configuration not stated)	none
CSc1nc(-c2ccc(C)cc2)[nH]c1S(=O)(=O)c1ccccc1	L major viab 55.7
CCOc1ccc(OCC)c(-c2c(=O)n(OCc3ccccc3C(=O)OC)c3ccccc3[n+]2[O-])c1	L major viab 79
c1nc(N2CCN(Cc3ccc4c(c3)OCO4)CC2)c2[nH]cnc2n1	none
O=C(COc1cccc2ccccc12)NNC(=O)Nc1ccccc1	none
C/C(Cc1ccccc1)=N\NC(=O)CCCCCC(=O)N/N=C(\C)Cc1ccccc1	none
N#Cc1c(-c2ccco2)cc(-c2ccccn2)nc1N	L major viab 78.4
CC(C)(C)NC(=O)C(c1ccccn1)N(C(=O)C1CSC(=O)C1)c1ccc(F)cc1 (configuration not stated)	none
O=C(Nc1cccc(S(=O)(=O)N2CCCC2)c1)c1ccc2c(=O)n3c(nc2c1)CCCCC3	L major viab 82.4
COc1ccc(Cc2nnc(NC(=O)c3ccco3)s2)cc1	none
CC(=O)Nc1ccc2c(c1)C(C)(C)C(C)N2C (configuration not stated)	L major viab 94
O=C(COC(=O)COc1ccccc1)NC1CCCc2ccccc21 (configuration not stated)	none
COc1ccccc1-c1cc(C(F)(F)F)nc(N2CCCC2)n1	none
O=C(/C=C/c1cccnc1)c1ccc(O)cc1	none (no result: ABCB1 block, ABCG2 block, GSH fluor, L major viab, PKD1 kinase inh)
CN(C)S(=O)(=O)c1cccc(NS(=O)(=O)c2ccc(Cl)s2)c1	none
CC(C)C1C(c2ccccc2)NC(c2ccccc2)CC1(O)c1ccc(F)cc1 (configuration not stated)	none (no result: ABCB1 block, ABCG2 block, GSH fluor, L major viab, PKD1 kinase inh)
CC(C)CCNC(=S)Nc1ccc([N+](=O)[O-])cc1	L major viab 68
O=C(O)c1ccccc1NS(=O)(=O)c1ccc2c3c(cccc13)C(=O)N2	Avidin fluor 75
CCOC(=O)c1ccc(NC(=O)/C=C/c2cccs2)cc1	none
O=C(Oc1cccc(/C=N/Nc2nc(Nc3ccccc3)nc(N3CCOCC3)n2)c1)c1ccco1	L major viab 65
CC(C)(C)c1ccc(C(=O)NCC(=O)N/N=C/c2ccccc2OCC(=O)O)cc1	none
O=C(O/N=C/c1ccc2c(c1)OCO2)c1ccc([N+](=O)[O-])cc1	none
CCCCN1C(=O)N(C)C2NC(=O)NC21 (configuration not stated)	none

Source: PubChem (several laboratories)
